Test results: ChEMBL document CHEMBL4350996, “C8-substituted pyrido[3,4-d]pyrimidin-4(3H)-ones: Studies towards the identification of potent, cell penetrant Jumonji C domain containing histone lysine demethylase 4 subfamily (KDM4) inhibitors, compound profiling in cell-based target engagement assays” (Eur J Med Chem, 2019)
Substitutions are numbered along the chain they refer to. The source made the active and inactive calls. The rule behind the calls is not given here.

Key:
[1] = molecular target: Lysine-specific demethylase 5B (Homo sapiens) (UniProt Q9UGL1); assay: Inhibition of full length human wild type KDM5B transfected in HeLa cells assessed as increase in H3K4Me3 level measured after 24 hrs by cell analyser based immunofluorescence assay
[2] = test system: T1, Lysine-specific demethylase 4A (Homo sapiens), O75164 [H188A,E190A]; assay: Inhibition of FLAG tagged full length catalytically inactive human KDM4A H188A/E190A mutant transfected in HeLa cells assessed as change in H3K9Me3 level measured after 24 hrs by cell analyser based immunofluorescence assay
T1 sequence (whole entry): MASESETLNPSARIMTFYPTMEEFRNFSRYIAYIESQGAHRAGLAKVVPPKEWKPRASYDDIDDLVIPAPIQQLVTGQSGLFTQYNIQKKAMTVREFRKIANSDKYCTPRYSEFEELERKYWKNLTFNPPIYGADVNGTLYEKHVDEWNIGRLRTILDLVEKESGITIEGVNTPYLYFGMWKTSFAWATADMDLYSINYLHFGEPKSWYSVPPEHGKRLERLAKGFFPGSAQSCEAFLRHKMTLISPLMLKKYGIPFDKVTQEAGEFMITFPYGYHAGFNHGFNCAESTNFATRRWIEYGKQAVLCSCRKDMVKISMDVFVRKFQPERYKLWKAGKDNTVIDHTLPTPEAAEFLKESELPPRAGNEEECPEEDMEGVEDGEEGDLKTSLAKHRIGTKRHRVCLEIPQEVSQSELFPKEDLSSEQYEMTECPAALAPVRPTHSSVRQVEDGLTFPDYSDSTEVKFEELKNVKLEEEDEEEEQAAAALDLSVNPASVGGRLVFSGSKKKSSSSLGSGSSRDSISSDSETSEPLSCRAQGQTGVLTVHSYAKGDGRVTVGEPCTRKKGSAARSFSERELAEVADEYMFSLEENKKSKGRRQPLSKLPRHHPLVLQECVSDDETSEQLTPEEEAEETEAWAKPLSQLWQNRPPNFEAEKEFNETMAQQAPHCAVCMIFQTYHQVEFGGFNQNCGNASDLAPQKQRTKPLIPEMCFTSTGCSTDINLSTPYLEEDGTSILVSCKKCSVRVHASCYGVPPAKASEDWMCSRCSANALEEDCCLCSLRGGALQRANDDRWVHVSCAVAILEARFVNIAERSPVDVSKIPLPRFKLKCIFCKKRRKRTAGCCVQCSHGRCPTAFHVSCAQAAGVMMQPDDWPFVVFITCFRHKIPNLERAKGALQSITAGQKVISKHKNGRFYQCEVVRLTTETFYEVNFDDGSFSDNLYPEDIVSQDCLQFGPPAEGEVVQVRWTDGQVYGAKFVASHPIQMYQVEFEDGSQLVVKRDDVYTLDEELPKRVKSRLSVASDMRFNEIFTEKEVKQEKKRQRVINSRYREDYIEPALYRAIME
Summary of the method: (§1)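 HeLa cells grown in DMEM with 10% FBS, 37°C, 5% CO₂, seeded 6000 cells/well overnight. Compounds serially diluted 1:3 to 1:5 in medium with 20% FBS, DMSO held constant, then added for 24 h. Histone mark read by immunofluorescence imaging, 10 fields per well at 20X.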

[3] = test system: Lysine-specific demethylase 5B (Homo sapiens), Q9UGL1 [H499A,E501A]; assay: Inhibition of full length human catalytically inactive KDM5B H499A/E501A mutant transfected in HeLa cells assessed as change in H3K4Me3 level measured after 24 hrs by cell analyser based immunofluorescence assay; summary of the method: as §1
[4] = Drug metabolism in human LNCAP cells assessed as metabolite formation at 10 uM measured upto 120 hrs by UPHLC analysis; type: ADME, cell-based
Summary of the method: (§2)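 They were then given 10 μM compound or 0.1% DMSO vehicle. Media and trypsinised cell pellets were collected at 1, 6, 24, 48, 72 and 120 h, frozen at -80 °C, and analysed by UHPLC–Orbitrap MS using full MS/dd-MS² and full MS/AIF.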

[5] = Drug uptake in human LNCAP cells at 10 uM measured upto 120 hrs by UPHLC analysis; type: ADME, cell-based; conditions: TDE = time-dependent effect; summary of the method: as §2
[6] = molecular target: T2, Lysine-specific demethylase 4A (Homo sapiens) (UniProt O75164); assay: Inhibition of FLAG tagged full length wild type human KDM4A transfected in HeLa cells assessed as increase in H3K9Me3 level measured after 24 hrs by cell analyser based immunofluorescence assay
T2 sequence (whole entry): T1 sequence (whole entry) with A188H, A190E

Sequence of Lysine-specific demethylase 5B (Homo sapiens), Q9UGL1 [H499A,E501A] (Q9UGL1 whole entry H499A/E501A): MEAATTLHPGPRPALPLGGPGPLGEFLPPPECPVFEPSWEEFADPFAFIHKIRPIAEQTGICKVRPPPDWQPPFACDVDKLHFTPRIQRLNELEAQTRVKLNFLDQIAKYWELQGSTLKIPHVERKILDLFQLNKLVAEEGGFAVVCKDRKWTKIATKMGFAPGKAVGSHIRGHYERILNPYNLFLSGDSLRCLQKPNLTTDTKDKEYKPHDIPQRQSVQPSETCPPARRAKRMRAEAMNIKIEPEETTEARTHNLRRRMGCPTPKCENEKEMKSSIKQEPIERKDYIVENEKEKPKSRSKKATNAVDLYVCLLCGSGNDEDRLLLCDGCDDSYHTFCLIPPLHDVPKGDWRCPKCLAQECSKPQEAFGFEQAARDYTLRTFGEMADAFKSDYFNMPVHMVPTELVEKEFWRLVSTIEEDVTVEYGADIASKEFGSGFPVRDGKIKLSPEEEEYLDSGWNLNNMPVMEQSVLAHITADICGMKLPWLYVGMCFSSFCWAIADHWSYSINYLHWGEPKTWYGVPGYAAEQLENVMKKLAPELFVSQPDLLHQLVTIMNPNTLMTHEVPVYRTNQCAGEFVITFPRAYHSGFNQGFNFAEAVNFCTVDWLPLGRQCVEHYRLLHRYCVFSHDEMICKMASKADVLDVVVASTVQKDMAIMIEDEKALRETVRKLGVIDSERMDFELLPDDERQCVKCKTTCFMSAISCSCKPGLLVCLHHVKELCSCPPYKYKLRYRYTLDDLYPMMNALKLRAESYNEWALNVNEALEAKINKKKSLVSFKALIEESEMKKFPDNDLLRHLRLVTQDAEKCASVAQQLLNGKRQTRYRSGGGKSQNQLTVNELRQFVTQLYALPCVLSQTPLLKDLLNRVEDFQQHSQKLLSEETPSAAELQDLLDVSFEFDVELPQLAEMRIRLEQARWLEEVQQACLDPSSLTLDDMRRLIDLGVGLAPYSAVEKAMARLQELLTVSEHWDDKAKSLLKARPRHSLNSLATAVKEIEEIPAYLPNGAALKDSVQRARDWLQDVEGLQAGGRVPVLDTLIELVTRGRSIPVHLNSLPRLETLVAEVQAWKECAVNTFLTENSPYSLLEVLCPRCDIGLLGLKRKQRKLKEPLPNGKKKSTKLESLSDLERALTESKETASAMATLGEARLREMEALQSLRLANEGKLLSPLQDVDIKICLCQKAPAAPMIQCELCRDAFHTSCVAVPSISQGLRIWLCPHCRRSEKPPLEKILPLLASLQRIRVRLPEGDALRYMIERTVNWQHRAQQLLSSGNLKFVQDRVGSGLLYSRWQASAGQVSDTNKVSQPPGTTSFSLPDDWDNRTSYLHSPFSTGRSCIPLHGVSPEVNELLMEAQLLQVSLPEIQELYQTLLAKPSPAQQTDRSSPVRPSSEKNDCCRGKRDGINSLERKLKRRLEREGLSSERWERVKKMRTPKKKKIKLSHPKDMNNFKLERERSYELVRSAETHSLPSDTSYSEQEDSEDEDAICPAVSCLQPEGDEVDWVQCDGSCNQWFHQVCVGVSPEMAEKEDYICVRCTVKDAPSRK
Sequence of Lysine-specific demethylase 5B (Homo sapiens) (Q9UGL1 whole entry): as the sequence (Q9UGL1 whole entry H499A/E501A) above, with A499H, A501E counted along it

SMILES	inhibition [1]	inhibition [2]	inhibition [3]	Drug metabolism [4]	Drug uptake [5]	inhibition [6]
O=c1[nH]cnc2c(-n3cc(CCN4CCC5(CCc6ccccc65)CC4)cn3)cccc12	inactive	inactive	inactive	Metabolite_Notdetected	Tde	inactive
O=c1[nH]cnc2c(-n3cc(CCN4CCC5(CCc6ccccc65)CC4)cn3)nccc12	–	inactive	inactive	Metabolite_Notdetected	Tde	–
